Viability and Activity data for ten molecules are collected here from ChEMBL document CHEMBL1156360, “New phenylpropanoid esters of sucrose from Polygonum lapathifolium” (J Nat Prod, 2001).

What all share (assay type): cell-based
Series [1] is described as follows: Cytotoxicity against human Raji cells assessed as cell viability at 10 molar ratio by Trypan blue method. The conditions noted are these: read-out: Activity. The method, boiled down:
(§1)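 Raji cells (1×10^6/mL) given n-butyric acid (4 mmol), TPA (32 pmol = 20 ng per mL, in DMSO) and test compound in DMSO, then held at 37 °C for 48 h. Dose is the mol ratio of compound to TPA. Viability of the treated cells was scored by Trypan Blue staining.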

Series [2] concerns Raji. In words: Inhibition of 12-O-tetradecanoylphorbol-13-acetate-induced EBV-early antigen activation in human Raji cells at 1000 molar ratio relative to TPA. The conditions noted are these: human gammaherpesvirus 4. The arrangement: scale not given: the % may be the effect or the level left. Summed up: (§2)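 Raji cells (virus nonproducer, 1×10^6/mL) were cultured 48 h at 37 °C in 1 mL medium with n-butyric acid (4 mmol), TPA inducer (32 pmol = 20 ng in DMSO) and compound in DMSO. Dose is the mol ratio to TPA. EA-positive cells on smears were found by indirect immunofluorescence using NPC patient serum. Triplicate assays; induction is given relative to the butyric acid + TPA control (100%).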

The subject of series [3] is Raji. In words: Inhibition of 12-O-tetradecanoylphorbol-13-acetate-induced EBV-early antigen activation in human Raji cells at 500 molar ratio relative to TPA. The arrangement: scale not given: the % may be the effect or the level left. Particulars: human gammaherpesvirus 4. Summed up: as §2
The test system of series [4] is Raji. Description: Inhibition of 12-O-tetradecanoylphorbol-13-acetate-induced EBV-early antigen activation in human Raji cells at 100 molar ratio relative to TPA. Particulars: human gammaherpesvirus 4. Details: scale not given: the % may be the effect or the level left. The method, boiled down:
as §2

The nature of series [5]: Cytotoxicity against human Raji cells assessed as cell viability at 1000 molar ratio by Trypan blue method. Particulars: read-out: Activity. The method, boiled down: as §1
Series [6] can be described thus: Cytotoxicity against human Raji cells assessed as cell viability at 100 molar ratio by Trypan blue method. The conditions noted are these: read-out: Activity. The method, boiled down:
as §1

A short description of series [7]: Cytotoxicity against human Raji cells assessed as cell viability at 500 molar ratio by Trypan blue method. The conditions noted are these: read-out: Activity. Summed up: as §1
Series [8] has as its system Raji. In words: Inhibition of 12-O-tetradecanoylphorbol-13-acetate-induced EBV-early antigen activation in human Raji cells at 10 molar ratio relative to TPA. The conditions noted are these: human gammaherpesvirus 4. Details: scale not given: the % may be the effect or the level left. Summed up:
as §2

Take `CC[C@H](CC[C@@H](C)[C@H]1CC[C@H]2[C@@H]3C(=O)C=C4C[C@@H](O)CC[C@]4(C)[C@H]3CC[C@]12C)C(C)C`: in series [1], the viability at 10 molar ratio is more than 80%. For the same molecule, the Activity in the series with Raji [2] amounted to 11.5%; with Raji [3], 42.8%; in the series with Raji [4], 71.5%; with Raji [8], 100%. Besides, the viability at 1000 molar ratio in series [5] is 60%. The viability at 100 molar ratio in series [6] is more than 80%. In addition, in series [7], the viability at 500 molar ratio is more than 80%.

With `Oc1cc(O)c2c(c1)O[C@@H](c1ccc(O)c(O)c1)[C@H](O)C2` [(-)-CATECHIN], in series [1], the viability at 10 molar ratio is more than 80%. Besides, the Activity is 11.3% with Raji [2], 41.3% in the series with Raji [3], 75.8% with Raji [4] and 100% with Raji [8]. Besides, in series [5], the viability at 1000 molar ratio amounted to 70%. Also, the viability at 100 molar ratio in series [6] is more than 80%. The viability at 500 molar ratio in series [7] was more than 80%.

Regarding `O=C(/C=C/c1ccc(O)cc1)OC[C@H]1O[C@@](COC(=O)/C=C/c2ccc(O)cc2)(O[C@H]2O[C@H](CO)[C@@H](O)[C@H](O)[C@H]2O)[C@@H](OC(=O)/C=C/c2ccc(O)cc2)[C@@H]1O` [HYDROPIPEROSIDE], the viability at 10 molar ratio in series [1] is more than 80%. Also, the Activity with Raji [2] amounted to 10.6%; in the series on Raji [3], 39.6%; in the series on Raji [4], 71.5%; in the series on Raji [8], 100%. The viability at 1000 molar ratio in series [5] was 70%. Further, the viability at 100 molar ratio in series [6] was more than 80%. The viability at 500 molar ratio in series [7] is more than 80%.

Regarding `COc1cc(/C=C/C(=O)OC[C@H]2O[C@H](O[C@]3(COC(=O)/C=C/c4ccc(O)c(OC)c4)O[C@H](COC(=O)/C=C/c4ccc(O)cc4)[C@@H](O)[C@@H]3OC(=O)/C=C/c3ccc(O)cc3)[C@H](O)[C@@H](O)[C@@H]2O)ccc1O` [LAPATHOSIDE A], the viability at 10 molar ratio in series [1] is more than 80%. Also, the Activity with Raji [2] stood at 10%; in the series with Raji [3], 37.2%; in the series on Raji [4], 70.9%; in the series with Raji [8], 95%. The viability at 1000 molar ratio in series [5] worked out at 70%. The viability at 100 molar ratio in series [6] was more than 80%. The viability at 500 molar ratio in series [7] is more than 80%.

As for `COc1cc(/C=C/C(=O)OC[C@H]2O[C@@](COC(=O)/C=C/c3ccc(O)c(OC)c3)(O[C@H]3O[C@H](COC(=O)/C=C/c4ccc(O)c(OC)c4)[C@@H](O)[C@H](O)[C@H]3O)[C@@H](OC(=O)/C=C/c3ccc(O)cc3)[C@@H]2O)ccc1O` [LAPATHOSIDE B], the viability at 10 molar ratio in series [1] was more than 80%. In addition, the Activity worked out at 26.8% in the series on Raji [2], 51.6% in the series with Raji [3], 77.9% in the series on Raji [4] and 100% with Raji [8]. Further, the viability at 1000 molar ratio in series [5] amounted to 60%. In series [6], the viability at 100 molar ratio was more than 80%. For the same molecule, in series [7], the viability at 500 molar ratio is more than 80%.

For the molecule `COc1cc(/C=C/C(=O)OC[C@H]2O[C@H](O[C@]3(CO)O[C@H](COC(=O)/C=C/c4ccc(O)cc4)[C@@H](O)[C@@H]3OC(=O)/C=C/c3ccc(O)cc3)[C@H](O)[C@@H](O)[C@@H]2O)ccc1O` [LAPATHOSIDE C], in series [1], the viability at 10 molar ratio was more than 80%. Besides, the Activity in the series with Raji [2] turned out to be 33.6%; with Raji [3], 59%; with Raji [4] it was 83.5%; with Raji [8] it was 100%. In addition, in series [5], the viability at 1000 molar ratio turned out to be 70%. Also, in series [6], the viability at 100 molar ratio is more than 80%. Further, the viability at 500 molar ratio in series [7] is more than 80%.

As to `O=C(/C=C/c1ccc(O)cc1)OC[C@H]1O[C@@](CO)(O[C@H]2O[C@H](CO)[C@@H](O)[C@H](O)[C@H]2O)[C@@H](OC(=O)/C=C/c2ccc(O)cc2)[C@@H]1O` [LAPATHOSIDE D], the viability at 10 molar ratio in series [1] was more than 80%. In addition, the Activity with Raji [2] stood at 10.5%; with Raji [3], 38.3%; in the series with Raji [4], 71.4%; with Raji [8], 100%. In series [5], the viability at 1000 molar ratio worked out at 70%. Also, the viability at 100 molar ratio in series [6] is more than 80%. Moreover, the viability at 500 molar ratio in series [7] is more than 80%.

As for `COC(=O)/C=C/c1ccc(O)cc1` [METHYL P-HYDROXYCINNAMATE], the viability at 10 molar ratio in series [1] was more than 80%. Also, the Activity in the series on Raji [2] was 15.7%; with Raji [3], 42.6%; in the series with Raji [4], 77.5%; in the series with Raji [8], 100%. Also, the viability at 1000 molar ratio in series [5] turned out to be 70%. In addition, in series [6], the viability at 100 molar ratio is more than 80%. Further, the viability at 500 molar ratio in series [7] was more than 80%.

With `CC[C@H](CC[C@@H](C)[C@H]1CC[C@H]2[C@@H]3CC=C4C[C@@H](O[C@@H]5O[C@H](CO)[C@@H](O)[C@H](O)[C@H]5O)CC[C@]4(C)[C@H]3CC[C@]12C)C(C)C` [SITOGLUSIDE], in series [1], the viability at 10 molar ratio is more than 80%. Further, the Activity in the series on Raji [2] amounted to 14.8%; in the series with Raji [3], 45.7%; with Raji [4] it was 73.9%; in the series on Raji [8], 100%. For the same molecule, the viability at 1000 molar ratio in series [5] was determined as 60%. The viability at 100 molar ratio in series [6] was more than 80%. For the same molecule, in series [7], the viability at 500 molar ratio is more than 80%.

As to `COc1cc(/C=C/C(=O)OC[C@H]2O[C@H](O[C@]3(COC(=O)/C=C/c4ccc(O)cc4)O[C@H](COC(=O)/C=C/c4ccc(O)cc4)[C@@H](O)[C@@H]3OC(=O)/C=C/c3ccc(O)cc3)[C@H](O)[C@@H](O)[C@@H]2O)ccc1O` [VANICOSIDE B], the viability at 10 molar ratio in series [1] was more than 80%. The Activity worked out at 11.8% in the series on Raji [2], 40.9% in the series with Raji [3], 70% in the series on Raji [4] and 100% with Raji [8]. Also, the viability at 1000 molar ratio in series [5] amounted to 70%. Besides, the viability at 100 molar ratio in series [6] is more than 80%. In addition, the viability at 500 molar ratio in series [7] is more than 80%.
